For 90 compounds, inhibition results are on record in PubChem BioAssay AID1800 (The Scripps Research Institute Molecular Screening Center, 2009).

In all, about 290,000 compounds went through this assay and about 1,600 (0.55%) were called active. This excerpt belongs to a sample that is enriched for actives. Values without a mark were called inactive.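 How the source made its calls: active means inhibition above the mean of all tested compounds plus 3 SD, set per campaign (cut at about 35% in these data); inactive means the rest.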

The subject of the test is Hepatitis C virus NS3 helicase. The test can be described thus: inhibitors of HCV NS3 helicase, primary screen, biochemical, Cy5 molecular beacon fluorescence (AID 1800).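 Further: 0% = DMSO wells and 100% = thioflavine S control wells.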 Conditions: NS3 helicase DNA unwinding, at 10.9 µM, stronger effect = higher value. In outline: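 Compound dosing – single dose, 10.9 µM nominal final, DMSO 0.8% final · System – NS3 helicase fragment of HCV · Buffer or medium – MOPS pH 6.5, MgCl2, DTT, Tween20, BSA · Signal – Cy5 beacon fluorescence read at start and 1 h · Also added – annealed dual-labelled DNA beacon duplex, ATP-started · Schedule – 1 h at 25 °C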
Broadly, the inhibition is the drop in the measured response relative to a control, in per cent. Turning to `O=Cc1c(NCCc2cccc(F)c2)c2ccccc2[nH]c1=O`, the inhibition is 0.14%.
For `COC(=O)c1cc(S(=O)(=O)N2CCN(c3cc(C)ccc3C)CC2)c[nH]1` the value was -25.3%; for `S=C(NCCc1ccccc1)N1CCCCC1`, 40.9% (active).
With `O=C(Oc1ccc(F)cc1)N1CCOCC1` the figure was 4.09%; with `O=c1c2c(-c3ccccc3)ccnc2[nH]n1-c1ccccc1`, 47.7% (active).
With `Cc1c(NC(=O)Nc2cccc([N+](=O)[O-])c2)c(=O)n(-c2ccccc2)n1C` the figure was 4.3%; with `COC(=O)CN1C(=O)C(O)=C(C(C)=O)C1c1ccc([N+](=O)[O-])cc1` (stereo not given), -0.09%.
For the compound `Cc1ccc(Nc2nnc(SCC(=O)c3cc4ccccc4o3)s2)cc1C`, the inhibition is 13.9%.
With `COc1ccc(C2/C(=C(/O)c3ccccc3)C(=O)C(=O)N2C)c(OC)c1` (stereo not given), the inhibition was 3.37%.
For `Cc1[nH]n(-c2cccc(Cl)c2)c(=O)c1-c1ccc(Cl)cc1` the value was 1.96%; for `O=C(c1cccc(C(=O)N2CCN(c3ccc(F)cc3)CC2)c1)N1CCN(c2ccc(F)cc2)CC1`, -2.81%.
Take `CCOc1cc(C2C(C(=O)c3ccco3)=C(O)C(=O)N2Cc2ccccc2)ccc1O` (stereo not given): the inhibition is 9.26%.
For the compound `Cc1[nH]n(C(N)=S)c(=O)c1N=Nc1ccc(Cl)cc1Cl`, the inhibition is 44.7% (active).
With `CC(=O)c1ccc(N2CCN(S(=O)(=O)c3ccc4c(c3)CC(=O)N4C)CC2)cc1` the figure was 26.3%; with `CNS(=O)(=O)c1cccc(C(=O)NCC2CCCCC2)c1`, -9.16%.
With `O=C1C=CC(=O)N1c1ccc(N2CCCCC2)cc1` the figure was 45.2% (active); with `CCc1ccc(NC(=O)Nc2ccncc2)cc1`, -8.08%.
Take `COc1ccc(CCn2c(=N)c(C(=O)NCC3CCCO3)cc3c(=O)n4cccc(C)c4nc32)cc1OC` (stereo not given): the inhibition was 0.37%.
With `COC(=O)C1=C(C)N(c2ccc(Br)cc2)C(=O)/C1=C\c1ccco1` the figure was 17.4%; with `COc1ccc(/C=C(/NC(=O)c2ccccc2)C(=O)Nc2cccc(C(=O)O)c2)cc1`, 3.56%; with `Cc1ccc(C2=N/C(=C\c3ccc(OS(=O)(=O)c4ccc(C)cc4)cc3)C(=O)O2)cc1`, 40.6% (active).
Consider `CC(=O)Nc1ccc(NC(=O)COc2ncnc3ccccc23)cc1`, for which the inhibition was 8.73%.
For `CC1(C)CC(=O)c2c(n(S(=O)(=O)c3ccccc3)c3ccc(NS(=O)(=O)c4ccccc4)cc23)C1` the value was -3.21%.
For `CC1=NN(c2ccc(Cl)c(C(=O)O)c2)C(=O)/C1=C/c1ccc(-c2ccccc2[N+](=O)[O-])o1` the value was 43.5% (active); for `CC1=C(C(=O)OCC2CCCCC2)C(c2ccc(F)cc2)NC(=O)N1` (stereo not given), 0.43%; for `O=C(Nc1ccccc1)C1CCN(C(=O)c2ccc(Br)cc2)CC1`, -8.93%.
As for `CCCN1CCn2c3c(c4cc(Br)ccc42)CCCC31` (stereo not given), the inhibition was -17.6%.
For `COc1ccc(C(=O)/C=C/c2ccc(OC3CSC3)cc2)cc1` the value was -2.94%; for `CS/C(=C\C(=O)c1ccco1)Nc1ccccc1Cl`, 64.5% (active); for `C#CCOc1ccc(/C=C2/C(=O)NN(c3ccccc3)C2=O)cc1OC`, 27.8%.
For `CC1CCN(S(=O)(=O)c2ccc(NC(=O)C3CC(=O)N(c4ccccc4)C3)cc2)CC1` (stereo not given) the value was -43.1%; for `CN(C)S(=O)(=O)c1cccc(-c2nn(-c3ccccc3)cc2/C=C2\SC(=S)N(CC(=O)O)C2=O)c1`, 9.49%.
With `O=C(CCCN1C(=O)/C(=C\c2ccccc2)SC1=S)Nc1ccccc1O` the figure was -2.1%; with `Cc1cc(NC(=O)CSc2nnc(Nc3ccccc3F)s2)no1`, -0.95%; with `CCSc1nsc(NC(=O)Nc2cccc(C(C)=O)c2)n1`, 38.8% (active).
Regarding `O=C(COc1ccc2c(c1)CCC2)N1CCN(c2ccc(F)cc2)CC1`, the inhibition was -11.2%.
With `COc1cc(C2CC(=O)N3CN(Cc4ccccc4)CSC3=C2C#N)ccc1OCc1ccccc1` (stereo not given) the figure was 52.1% (active); with `CC(=O)NN1C(=O)c2ccccc2NC1c1ccccc1` (stereo not given), -4.55%.
For `O=C(CCc1ccccc1F)N1CCN(c2ccccc2)CC1` the value was 8.51%.
Regarding `O=C1OC(c2ccc(Cl)cc2)=N/C1=C\c1cccnc1`, the inhibition was 5.47%.
For `CCN(CC)CCOc1ccc2c(c1)C(=NNC(=O)c1ccccn1)c1cc(OCCN(CC)CC)ccc1-2` the value was 41% (active); for `Cc1ccc2nc(N3C(=O)C(O)=C(C(=O)c4ccco4)C3c3cccc(O)c3)sc2c1` (stereo not given), 25.4%.
With `CC1(C)NC(=O)N(CC(=O)Nc2cc(C(F)(F)F)cc(C(F)(F)F)c2)C1=O` the figure was -6.82%.
For `COc1ccc(/C=C/C(=O)c2ccc(OC)cc2O)cc1` the value was -6.12%; for `CC1=NN(C(N)=S)C(=O)C1N=Nc1cc(Cl)ccc1Cl` (stereo not given), 34.2%; for `Cc1ccc(S(=O)(=O)NCCC(=O)Nc2cccc(S(N)(=O)=O)c2)cc1C`, -12.2%.
Take `O=c1[nH]c(SCc2ccccc2)nnc1-c1ccccc1`: the inhibition is 35.9%.
Turning to `Fc1ccc(-c2ccc(-c3nn4c(-c5ccco5)nnc4s3)o2)cc1`, the inhibition was 40.9% (active).
For the compound `NC(=O)c1nsc(C(=O)N(CCCN2CCOCC2)C(C(=O)NC2CCCCC2)c2ccc(Cl)cc2)c1N` (stereo not given), the inhibition is 13.6%.
For `O=C(c1cccc(-n2cccc2)c1)N1CCN(S(=O)(=O)c2ccc(F)cc2)CC1` the value was 77% (active).
With `Cc1ccc(Nc2nnc(SCc3ccccc3)s2)cc1` the figure was -1.63%; with `COCCN1CCn2c(nc3cc(NS(C)(=O)=O)ccc32)C1`, -2.65%; with `O=S(=O)(NCc1ccc(Cl)cc1Cl)c1cccs1`, 7.61%.
For `O=C(C[C@H]1C(=O)N(c2ccc(F)c(F)c2)C[C@@H]1Cc1ccccc1)Nc1ccccc1` the value was -4.71%; for `Cc1ccc(N=C2NC(=O)/C(=C/C=C/c3ccco3)S2)cc1C`, 60.8% (active).
For the compound `CN(C(=O)COC(=O)c1cc(-c2ccco2)nc2ccccc12)C1CCS(=O)(=O)C1` (stereo not given), the inhibition was 20.9%.
With `O=C(NC1CCCC1)c1cc(-c2ccccc2)on1` the figure was -12.1%.
With `O=C(C1=C(O)C(=O)N(Cc2ccccc2)C1c1cccnc1)c1ccco1` (stereo not given) the figure was -5.86%; with `COc1ccc(/C=C(/NC(=O)c2ccco2)C(=O)Nc2ccc(C(C)=O)cc2)cc1`, 2.61%; with `COc1ccc(OCC(=O)Nc2nnc(-c3ccco3)s2)cc1`, 58.5% (active).
With `Cc1cs/c(=N\N=C\c2ccc(O)cc2)n1Cc1ccco1` the figure was 3.43%.
On to `CCN(CC)C(=O)COc1coc(CN2CCN(Cc3ccccc3)CC2)cc1=O`, for which the inhibition is -0.99%.
Regarding `CC(=O)N1c2ccc(S(=O)(=O)N(C)CC(=O)N(C)Cc3ccccc3)cc2CC1C` (stereo not given), the inhibition was -2.38%.
For `Cc1cc(S(=O)(=O)N2CCOCC2)ccc1OCC(=O)N1CCOCC1` the value was -4.99%; for `Cc1ccc(S(=O)(=O)NCCSc2ccccc2)cc1[N+](=O)[O-]`, -4.6%.
For `Cc1ccc(-c2ccc(/C=N/NC(=O)CN3CCOCC3)o2)cc1[N+](=O)[O-]` the value was 6.31%; for `CC1(C)NC(=O)N(CCCCSc2ccc(Cl)cc2)C1=O`, -1.4%; for `Cc1ccc(OCC(=O)c2cc(C)n(Cc3ccco3)c2C)c([N+](=O)[O-])n1`, 41.5% (active).
For `Cc1cccc(C)c1-n1c(C)cc(/C=C2\C(=O)NN(c3ccccc3)C2=O)c1C` the value was 9.92%.
Regarding `Cc1cc(C(=O)CSc2nc(N)cc(=O)[nH]2)c(C)n1Cc1ccco1`, the inhibition was 22.4%.
For `CS(=O)(=O)c1ccc2c(c1)SC1=NC(=O)/C(=C/c3ccco3)C(=N)N12` the value was 39.8% (active); for `C=CCOc1cccc(C2C(C(=O)c3ccc(C)o3)=C(O)C(=O)N2CCCn2ccnc2)c1` (stereo not given), -4.21%; for `O=C(O)c1ccc(/C=N/Nc2nc(N3CCCCC3)nc(N3CCCCC3)n2)cc1`, 3.13%.
As to `CCCn1c(C2CCCN2c2nc(-c3ccc(C)cc3)cs2)nc2cc(Cl)c(N3CCCCC3)cc21` (stereo not given), the inhibition is 35.5%.
On to `CC(=O)Nc1ccc(NC(=O)CSc2ncnc3c2cnn3Cc2ccccc2)cc1`, for which the inhibition is -5.31%.
With `O=C(CSc1ccc(-c2ccco2)nn1)Nc1cccc(F)c1` the figure was 20.3%; with `COC(=O)c1cc(S(=O)(=O)N2CCC(C(N)=O)CC2)oc1C`, 4.32%; with `Cc1nn2c(c1-c1ccccc1)N=C(c1ccco1)CC2c1ccccc1` (stereo not given), 39.1% (active).
With `COc1ccc(/C=C2\SC(=S)N(CCC(=O)Nc3ccccn3)C2=O)cc1OC` the figure was -1.07%; with `Cc1ccc(-c2n[nH]c(=S)n2/N=C/c2cc3c(cc2[N+](=O)[O-])OCO3)cc1`, 8.58%.
With `CC(C)C(=O)Nc1oc(-c2ccccc2)cc1C#N` the figure was 2.07%; with `O=C(OCC1O[C@@H](OC(=O)c2cc(O)c(O)c(O)c2)[C@@H](OC(=O)c2cc(O)c(O)c(O)c2)[C@@H](OC(=O)c2cc(O)c(O)c(O)c2)[C@@H]1OC(=O)c1cc(O)c(O)c(O)c1)c1cc(O)c(O)c(O)c1` (stereo not given in full), 63.6% (active).
On to `CCc1noc(C)c1C(=O)N1CCCC(N2CCN(c3ccc(F)cc3)CC2)C1` (stereo not given), for which the inhibition is 8.93%.
With `O=C(c1ccco1)N1CCN(C(=S)Nc2cc(F)cc(F)c2)CC1` the figure was -5.92%; with `Cc1ccc(S(=O)(=O)NCCCn2ccnc2)cc1C(=O)NC(C)C`, -0.51%.
For `Brc1ccccc1C1Nc2cccc3cccc(c23)N1` the value was 53.8% (active); for `Cc1cccc(NC(=O)CCn2c(=O)oc3ccccc32)c1`, -6.84%; for `COC(=O)c1cnn2c(C(F)(F)F)cc(-c3ccco3)nc12`, 18.2%.
Take `Cc1cc2nc3c(=O)n(Cc4ccccc4)c(=O)[nH]c3nc2cc1N`: the inhibition was -1.52%.
In the case of `COc1nnc(-c2ccc(C)c(S(=O)(=O)N(C)C)c2)c2ccccc12`, the inhibition is -1.73%.
